Data reported in ChEMBL document CHEMBL2321753, “Synthesis and biological evaluation of radioiodinated quinacrine-based derivatives for SPECT imaging of Aβ plaques” (Eur J Med Chem, 2013).

Legend:
[1] = test system: Spleen; assay: Biodistribution in ddY mouse spleen at 0.1 to 0.4 uCi, iv after 2 mins by gamma counting; format: ADME, organism-based; conditions: in vivo
In short: (§1)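 [125I]ligand (0.1–0.4 µCi) in 100 µL PBS (pH 7.4) containing 30 µL DMSO, injected into the tail vein of ddY mice (5 weeks, 22–25 g). Mice sacrificed at 2, 10, 30 and 60 min. Organs removed, weighed and gamma-counted. Values are % injected dose per gram, except stomach as % dose per organ. Mean (SD) of 3–6 mice per time point.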

[2] = test system: Kidney; assay: Biodistribution in ddY mouse kidney at 0.1 to 0.4 uCi, iv after 60 mins by gamma counting; format: ADME, organism-based; conditions: in vivo, 1 h; in short: as §1
[3] = test system: Brain; assay: Biodistribution in ddY mouse brain at 0.1 to 0.4 uCi, iv after 30 mins by gamma counting; format: ADME, organism-based; conditions: in vivo, 0.5 h; in short: as §1
[4] = test system: Blood; assay: Biodistribution in ddY mouse blood at 0.1 to 0.4 uCi, iv after 10 mins by gamma counting; format: ADME, organism-based; conditions: in vivo; in short: as §1
[5] = test system: Intestine; assay: Biodistribution in ddY mouse intestine at 0.1 to 0.4 uCi, iv after 2 mins by gamma counting; format: ADME, organism-based; conditions: in vivo; in short: as §1
[6] = test system: Liver; assay: Biodistribution in ddY mouse liver at 0.1 to 0.4 uCi, iv after 60 mins by gamma counting; format: ADME, organism-based; conditions: in vivo, 1 h; in short: as §1
[7] = test system: Intestine; assay: Biodistribution in ddY mouse intestine at 0.1 to 0.4 uCi, iv after 30 mins by gamma counting; format: ADME, organism-based; conditions: in vivo, 0.5 h; in short: as §1
[8] = test system: Spleen; assay: Biodistribution in ddY mouse spleen at 0.1 to 0.4 uCi, iv after 10 mins by gamma counting; format: ADME, organism-based; conditions: in vivo; in short: as §1
[9] = test system: Brain; assay: Biodistribution in ddY mouse brain at 0.1 to 0.4 uCi, iv after 2 mins by gamma counting; format: ADME, organism-based; conditions: in vivo; in short: as §1
[10] = test system: Stomach; assay: Biodistribution in ddY mouse stomach assessed per organ at 0.1 to 0.4 uCi, iv after 60 mins by gamma counting; format: ADME, organism-based; conditions: in vivo, 1 h; in short: as §1
[11] = test system: Liver; assay: Biodistribution in ddY mouse liver at 0.1 to 0.4 uCi, iv after 30 mins by gamma counting; format: ADME, organism-based; conditions: in vivo, 0.5 h; in short: as §1
[12] = test system: Intestine; assay: Biodistribution in ddY mouse intestine at 0.1 to 0.4 uCi, iv after 60 mins by gamma counting; format: ADME, organism-based; conditions: in vivo, 1 h; in short: as §1
[13] = test system: Kidney; assay: Biodistribution in ddY mouse kidney at 0.1 to 0.4 uCi, iv after 30 mins by gamma counting; format: ADME, organism-based; conditions: in vivo, 0.5 h; in short: as §1
[14] = test system: Heart; assay: Biodistribution in ddY mouse heart at 0.1 to 0.4 uCi, iv after 10 mins by gamma counting; format: ADME, organism-based; conditions: in vivo; in short: as §1
[15] = test system: Blood; assay: Biodistribution in ddY mouse blood at 0.1 to 0.4 uCi, iv after 2 mins by gamma counting; format: ADME, organism-based; conditions: in vivo; in short: as §1
[16] = test system: Lung; assay: Biodistribution in ddY mouse lung at 0.1 to 0.4 uCi, iv after 60 mins by gamma counting; format: ADME, organism-based; conditions: in vivo, 1 h; in short: as §1
[17] = test system: Lung; assay: Biodistribution in ddY mouse lung at 0.1 to 0.4 uCi, iv after 2 mins by gamma counting; format: ADME, organism-based; conditions: in vivo; in short: as §1
[18] = test system: Intestine; assay: Biodistribution in ddY mouse intestine at 0.1 to 0.4 uCi, iv after 10 mins by gamma counting; format: ADME, organism-based; conditions: in vivo; in short: as §1
[19] = test system: Brain; assay: Biodistribution in ddY mouse brain at 0.1 to 0.4 uCi, iv after 60 mins by gamma counting; format: ADME, organism-based; conditions: in vivo, 1 h; in short: as §1
[20] = test system: Stomach; assay: Biodistribution in ddY mouse stomach assessed per organ at 0.1 to 0.4 uCi, iv after 10 mins by gamma counting; format: ADME, organism-based; conditions: in vivo; in short: as §1
[21] = test system: Pancreas; assay: Biodistribution in ddY mouse pancreas at 0.1 to 0.4 uCi, iv after 60 mins by gamma counting; format: ADME, organism-based; conditions: in vivo, 1 h; in short: as §1
[22] = test system: Liver; assay: Biodistribution in ddY mouse liver at 0.1 to 0.4 uCi, iv after 2 mins by gamma counting; format: ADME, organism-based; conditions: in vivo; in short: as §1
[23] = test system: Brain; assay: Ratio of drug level in brain after 2 mins to brain after 60 mins in ddY mouse brain at 0.1 to 0.4 uCi, iv; format: ADME, organism-based; conditions: in vivo
In short: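 ddY mice (5 weeks, 22–25 g) given [125I]ligand (0.1–0.4 µCi) iv in PBS/DMSO. Brain radioactivity (% dose/g) measured by gamma counting at 2 and 60 min, and the 2 min/60 min ratio taken as a washout index.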

[24] = test system: Heart; assay: Biodistribution in ddY mouse heart at 0.1 to 0.4 uCi, iv after 2 mins by gamma counting; format: ADME, organism-based; conditions: in vivo; in short: as §1
[25] = test system: Brain; assay: Biodistribution in ddY mouse brain at 0.1 to 0.4 uCi, iv after 10 mins by gamma counting; format: ADME, organism-based; conditions: in vivo; in short: as §1
[26] = test system: Kidney; assay: Biodistribution in ddY mouse kidney at 0.1 to 0.4 uCi, iv after 10 mins by gamma counting; format: ADME, organism-based; conditions: in vivo; in short: as §1
[27] = test system: Stomach; assay: Biodistribution in ddY mouse stomach assessed per organ at 0.1 to 0.4 uCi, iv after 2 mins by gamma counting; format: ADME, organism-based; conditions: in vivo; in short: as §1
[28] = test system: Spleen; assay: Biodistribution in ddY mouse spleen at 0.1 to 0.4 uCi, iv after 30 mins by gamma counting; format: ADME, organism-based; conditions: in vivo, 0.5 h; in short: as §1
[29] = test system: Pancreas; assay: Biodistribution in ddY mouse pancreas at 0.1 to 0.4 uCi, iv after 2 mins by gamma counting; format: ADME, organism-based; conditions: in vivo; in short: as §1
[30] = test system: Liver; assay: Biodistribution in ddY mouse liver at 0.1 to 0.4 uCi, iv after 10 mins by gamma counting; format: ADME, organism-based; conditions: in vivo; in short: as §1
[31] = test system: Pancreas; assay: Biodistribution in ddY mouse pancreas at 0.1 to 0.4 uCi, iv after 30 mins by gamma counting; format: ADME, organism-based; conditions: in vivo, 0.5 h; in short: as §1
[32] = test system: Blood; assay: Biodistribution in ddY mouse blood at 0.1 to 0.4 uCi, iv after 30 mins by gamma counting; format: ADME, organism-based; conditions: in vivo, 0.5 h; in short: as §1
[33] = test system: Heart; assay: Biodistribution in ddY mouse heart at 0.1 to 0.4 uCi, iv after 60 mins by gamma counting; format: ADME, organism-based; conditions: in vivo, 1 h; in short: as §1
[34] = test system: Stomach; assay: Biodistribution in ddY mouse stomach assessed per organ at 0.1 to 0.4 uCi, iv after 30 mins by gamma counting; format: ADME, organism-based; conditions: in vivo, 0.5 h; in short: as §1
[35] = test system: Pancreas; assay: Biodistribution in ddY mouse pancreas at 0.1 to 0.4 uCi, iv after 10 mins by gamma counting; format: ADME, organism-based; conditions: in vivo; in short: as §1
[36] = test system: Kidney; assay: Biodistribution in ddY mouse kidney at 0.1 to 0.4 uCi, iv after 2 mins by gamma counting; format: ADME, organism-based; conditions: in vivo; in short: as §1
[37] = test system: Spleen; assay: Biodistribution in ddY mouse spleen at 0.1 to 0.4 uCi, iv after 60 mins by gamma counting; format: ADME, organism-based; conditions: in vivo, 1 h; in short: as §1
[38] = test system: Blood; assay: Biodistribution in ddY mouse blood at 0.1 to 0.4 uCi, iv after 60 mins by gamma counting; format: ADME, organism-based; conditions: in vivo, 1 h; in short: as §1
[39] = test system: Lung; assay: Biodistribution in ddY mouse lung at 0.1 to 0.4 uCi, iv after 30 mins by gamma counting; format: ADME, organism-based; conditions: in vivo, 0.5 h; in short: as §1
[40] = test system: Heart; assay: Biodistribution in ddY mouse heart at 0.1 to 0.4 uCi, iv after 30 mins by gamma counting; format: ADME, organism-based; conditions: in vivo, 0.5 h; in short: as §1
[41] = test system: Lung; assay: Biodistribution in ddY mouse lung at 0.1 to 0.4 uCi, iv after 10 mins by gamma counting; format: ADME, organism-based; conditions: in vivo; in short: as §1
[42] = n-octanol-sodium phosphate buffer partition co-efficient, log D of the compound at pH 7.4 by shake flask method; format: physicochemical
In short: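 Shake-flask partition between n-octanol and sodium phosphate buffer, pH 7.4, shaken 10 min at room temperature, then centrifuged. Weighed 0.5 mL samples of each layer counted. log D from the ratio of cpm per gram of octanol to cpm per gram of buffer; n = 3.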

Compound: COc1ccc2nc3cc([125I])ccc3c(OC)c2c1
- Drug uptake [1]: 3.75 % ID/g
- Drug uptake [2]: 2.77 % ID/g
- Drug uptake [3]: 0.82 % ID/g
- Drug uptake [4]: 2.19 % ID/g
- Drug uptake [5]: 2.59 % ID/g
- Drug uptake [6]: 5.8 % ID/g
- Drug uptake [7]: 16.78 % ID/g
- Drug uptake [8]: 2.12 % ID/g
- Drug uptake [9]: 4.41 % ID/g
- Drug uptake [10]: 4.36 %ID
- Drug uptake [11]: 13.65 % ID/g
- Drug uptake [12]: 20.17 % ID/g
- Drug uptake [13]: 4.41 % ID/g
- Drug uptake [14]: 1.82 % ID/g
- Drug uptake [15]: 2.14 % ID/g
- Drug uptake [16]: 2.04 % ID/g
- Drug uptake [17]: 5.95 % ID/g
- Drug uptake [18]: 6.41 % ID/g
- Drug uptake [19]: 0.37 % ID/g
- Drug uptake [20]: 3.51 %ID
- Drug uptake [21]: 1.1 % ID/g
- Drug uptake [22]: 18.77 % ID/g
- Ratio [23]: 11.9
- Drug uptake [24]: 5.83 % ID/g
- Drug uptake [25]: 2.14 % ID/g
- Drug uptake [26]: 4.69 % ID/g
- Drug uptake [27]: 1.86 %ID
- Drug uptake [28]: 1.87 % ID/g
- Drug uptake [29]: 5.41 % ID/g
- Drug uptake [30]: 20.85 % ID/g
- Drug uptake [31]: 1.33 % ID/g
- Drug uptake [32]: 2.59 % ID/g
- Drug uptake [33]: 1.1 % ID/g
- Drug uptake [34]: 5.97 %ID
- Drug uptake [35]: 2.03 % ID/g
- Drug uptake [36]: 8.07 % ID/g
- Drug uptake [37]: 1.24 % ID/g
- Drug uptake [38]: 1.77 % ID/g
- Drug uptake [39]: 3.28 % ID/g
- Drug uptake [40]: 1.59 % ID/g
- Drug uptake [41]: 3.37 % ID/g

Compound: CNc1c2ccc([125I])cc2nc2ccc(OC)cc12
- Drug uptake [1]: 7.6 % ID/g
- Drug uptake [2]: 6 % ID/g
- Drug uptake [3]: 0.95 % ID/g
- Drug uptake [4]: 1.18 % ID/g
- Drug uptake [5]: 3.82 % ID/g
- Drug uptake [6]: 7.52 % ID/g
- Drug uptake [7]: 19.47 % ID/g
- Drug uptake [8]: 9.14 % ID/g
- Drug uptake [9]: 2.97 % ID/g
- Drug uptake [10]: 5.58 %ID
- Drug uptake [11]: 8.26 % ID/g
- Drug uptake [12]: 23.83 % ID/g
- Drug uptake [13]: 10.25 % ID/g
- Drug uptake [14]: 2.8 % ID/g
- Drug uptake [15]: 1.75 % ID/g
- Drug uptake [16]: 2.3 % ID/g
- Drug uptake [17]: 15.8 % ID/g
- Drug uptake [18]: 9.11 % ID/g
- Drug uptake [19]: 0.33 % ID/g
- Drug uptake [20]: 3.71 %ID
- Drug uptake [21]: 1.63 % ID/g
- Drug uptake [22]: 17.25 % ID/g
- Ratio [23]: 9
- Drug uptake [24]: 7.79 % ID/g
- Drug uptake [25]: 2.34 % ID/g
- Drug uptake [26]: 11.89 % ID/g
- Drug uptake [27]: 1.71 %ID
- Drug uptake [28]: 6.02 % ID/g
- Drug uptake [29]: 6.91 % ID/g
- Drug uptake [30]: 16.41 % ID/g
- Drug uptake [31]: 3.55 % ID/g
- Drug uptake [32]: 0.85 % ID/g
- Drug uptake [33]: 0.84 % ID/g
- Drug uptake [34]: 4.63 %ID
- Drug uptake [35]: 6.92 % ID/g
- Drug uptake [36]: 12.98 % ID/g
- Drug uptake [37]: 4.45 % ID/g
- Drug uptake [38]: 0.56 % ID/g
- Drug uptake [39]: 4.38 % ID/g
- Drug uptake [40]: 1.46 % ID/g
- logD [42]: 2.14
- Drug uptake [41]: 5.62 % ID/g
